# Experimental data reported in ChEMBL document CHEMBL1141726, “bis-Pyridinium cyclophanes: novel ligands with high affinity for the blood-brain barrier choline transporter” (Bioorg Med Chem Lett, 2008).
# Experiment: Binding affinity to blood-brain barrier choline transporter in rat brain assessed as inhibition of [3H]choline uptake
# Format: tissue-based
# In short: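 In situ rat brain perfusion (Allen and Smith modification); inhibition of [3H]choline uptake into brain measured. Ki taken as analogue concentration inhibiting 50% of [3H]-choline uptake, calculated from a single inhibitor concentration. Ki values compared by ANOVA with Bonferroni's multiple comparisons test.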
row,SMILES,Ki
1,c1ccc2c[n+](CCCCCCCCCCCC[n+]3ccc4ccccc4c3)ccc2c1,22 µM
2,c1ccc2c[n+](CCCCCCCCCC[n+]3ccc4ccccc4c3)ccc2c1,9.5 µM
3,CCCCCCCC[n+]1cccc([C@@H]2CCCN2C)c1,49 µM
4,c1ccc2c[n+](CCCCCC[n+]3ccc4ccccc4c3)ccc2c1,29 µM
5,C1#Cc2ccc[n+](c2)CCCCCCCC[n+]2cccc(c2)C#CCCCCCC1,0.8 µM
6,C1#Cc2ccc[n+](c2)CCCCCCCCC[n+]2cccc(c2)C#CCCCCCC1,33.8 µM
7,C1#Cc2ccc[n+](c2)CCCC[n+]2cccc(c2)C#CCCCCCC1,15.2 µM
8,C1#Cc2ccc[n+](c2)CCCCCCC[n+]2cccc(c2)C#CCCCCCC1,1.4 µM
9,Cc1ccc[n+](CCCCCCCCCCCC[n+]2cccc(C)c2)c1,36 µM
10,C[N+](C)(C)CCO [CHOLINE],41 µM
